The results in this text go back to ChEMBL document CHEMBL1250448, “Inhibitor hijacking of Akt activation” (Nat Chem Biol, 2009).

The target of experiment [1] is Protein-tyrosine kinase 6 (Homo sapiens) (UniProt Q13882). Briefly: Inhibition of PTK6 at 1 uM in presence of 10 uM ATP by Select Screen kinase assay relative to untreated control. The method in brief:
(§1)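 Commercial SelectScreen profiling panel of 220 purified kinases. Each kinase was tested at a single inhibitor concentration of 1 μM, and activity was expressed as percent inhibition.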

The target in experiment [2] is T1, Activin receptor type-1B (Homo sapiens) (UniProt P36896).
T1 sequence (whole entry): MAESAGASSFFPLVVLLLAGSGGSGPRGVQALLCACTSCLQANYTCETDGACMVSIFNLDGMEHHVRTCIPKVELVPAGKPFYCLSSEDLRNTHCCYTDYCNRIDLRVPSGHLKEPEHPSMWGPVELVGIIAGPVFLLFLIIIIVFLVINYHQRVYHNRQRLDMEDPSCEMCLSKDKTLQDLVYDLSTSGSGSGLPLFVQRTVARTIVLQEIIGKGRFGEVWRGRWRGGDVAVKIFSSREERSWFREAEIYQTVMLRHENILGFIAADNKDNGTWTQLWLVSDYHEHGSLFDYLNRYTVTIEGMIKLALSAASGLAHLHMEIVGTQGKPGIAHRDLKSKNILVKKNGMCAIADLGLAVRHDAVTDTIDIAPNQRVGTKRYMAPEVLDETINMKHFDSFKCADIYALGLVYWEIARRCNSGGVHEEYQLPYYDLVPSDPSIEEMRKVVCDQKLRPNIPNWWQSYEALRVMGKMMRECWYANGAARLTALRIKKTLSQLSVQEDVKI
Briefly: Inhibition of ACVR1B at 1 uM in presence of 10 uM ATP by Select Screen kinase assay relative to untreated control. The method in brief: (§2)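 Single-point screen at 1 μM against a panel of 220 purified kinases, run by Invitrogen staff as a SelectScreen profiling service. Read-out is percent inhibition of kinase activity.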

Experiment [3] concerns the target Proto-oncogene tyrosine-protein kinase Src (Homo sapiens) (UniProt P12931). Nature of the experiment: Inhibition of SRC at 1 uM in presence of 10 uM ATP by Select Screen kinase assay relative to untreated control. Put shortly: as §1
For experiment [4], the target named is Tyrosine-protein kinase CSK (Homo sapiens) (UniProt P41240). Nature of the experiment: Inhibition of CSK at 1 uM in presence of 10 uM ATP by Select Screen kinase assay relative to untreated control. The method in brief: as §2
Sequence of Tyrosine-protein kinase CSK (Homo sapiens) (P41240 2-450 limits assumed): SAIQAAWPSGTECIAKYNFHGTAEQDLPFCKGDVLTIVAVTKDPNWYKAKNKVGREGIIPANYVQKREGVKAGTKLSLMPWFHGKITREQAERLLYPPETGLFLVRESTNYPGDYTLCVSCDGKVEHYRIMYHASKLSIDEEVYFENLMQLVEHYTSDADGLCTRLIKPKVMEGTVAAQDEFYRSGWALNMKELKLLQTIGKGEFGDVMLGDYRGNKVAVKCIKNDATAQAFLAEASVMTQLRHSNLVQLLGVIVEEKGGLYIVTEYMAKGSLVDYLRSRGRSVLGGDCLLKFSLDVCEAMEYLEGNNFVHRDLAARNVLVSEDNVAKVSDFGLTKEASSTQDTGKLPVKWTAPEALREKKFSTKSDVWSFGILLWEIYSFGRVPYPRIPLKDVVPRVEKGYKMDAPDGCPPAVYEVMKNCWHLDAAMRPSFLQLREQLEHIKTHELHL
Experiment [5] concerns the target T2, Serine/threonine-protein kinase DCLK2 (Homo sapiens) (UniProt Q8N568).
T2 sequence (whole entry): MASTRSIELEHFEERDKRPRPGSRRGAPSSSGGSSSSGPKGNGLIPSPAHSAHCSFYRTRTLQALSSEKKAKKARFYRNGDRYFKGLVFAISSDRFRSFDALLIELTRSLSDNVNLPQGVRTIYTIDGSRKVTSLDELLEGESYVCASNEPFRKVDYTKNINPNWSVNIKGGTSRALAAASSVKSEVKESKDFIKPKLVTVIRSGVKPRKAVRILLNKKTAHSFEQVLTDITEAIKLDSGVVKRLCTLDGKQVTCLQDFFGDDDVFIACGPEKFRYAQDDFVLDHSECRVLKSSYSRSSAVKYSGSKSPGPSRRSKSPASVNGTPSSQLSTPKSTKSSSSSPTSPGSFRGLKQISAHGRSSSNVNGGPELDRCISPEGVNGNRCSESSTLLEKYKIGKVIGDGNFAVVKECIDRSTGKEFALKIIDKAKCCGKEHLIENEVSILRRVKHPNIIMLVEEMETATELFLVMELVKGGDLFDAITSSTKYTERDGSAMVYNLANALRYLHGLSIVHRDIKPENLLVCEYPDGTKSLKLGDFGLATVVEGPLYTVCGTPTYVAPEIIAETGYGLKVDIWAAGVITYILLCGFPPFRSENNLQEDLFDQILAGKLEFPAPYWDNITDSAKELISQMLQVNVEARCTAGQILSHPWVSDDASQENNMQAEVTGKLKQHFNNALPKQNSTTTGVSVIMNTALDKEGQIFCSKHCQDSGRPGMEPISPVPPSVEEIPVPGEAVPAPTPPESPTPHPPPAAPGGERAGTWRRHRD
Nature of the experiment: Inhibition of DCAMKL2 at 1 uM in presence of 100 uM ATP by Select Screen kinase assay relative to untreated control. The method in brief: as §2

Experiment [6] has as its target Tyrosine-protein kinase Lck (Homo sapiens) (UniProt P06239). Briefly: Inhibition of LCK at 1 uM in presence of 10 uM ATP by Select Screen kinase assay relative to untreated control. The method in brief:
(§3)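 Single-concentration profiling at 1 μM against a panel of 220 purified kinases, run as an outsourced SelectScreen kinase profiling service. Activity is expressed as percent inhibition.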

In experiment [7] the target is Tyrosine-protein kinase Lyn (Homo sapiens) (UniProt P07948). Briefly: Inhibition of LYN A at 1 uM in presence of 10 uM ATP by Select Screen kinase assay relative to untreated control. The method in brief:
as §3

For experiment [8], the target named is Serine/threonine-protein kinase Nek7 (Homo sapiens) (UniProt Q8TDX7). Briefly: Inhibition of NEK7 at 1 uM in presence of 100 uM ATP by Select Screen kinase assay relative to untreated control. Put shortly:
as §1

The target in experiment [9] is NT-3 growth factor receptor (Homo sapiens) (UniProt Q16288). Briefly: Inhibition of NTRK3 at 1 uM in presence of 10 uM ATP by Select Screen kinase assay relative to untreated control. Put shortly: as §1
Sequence of NT-3 growth factor receptor (Homo sapiens) (Q16288 32-839 limits assumed): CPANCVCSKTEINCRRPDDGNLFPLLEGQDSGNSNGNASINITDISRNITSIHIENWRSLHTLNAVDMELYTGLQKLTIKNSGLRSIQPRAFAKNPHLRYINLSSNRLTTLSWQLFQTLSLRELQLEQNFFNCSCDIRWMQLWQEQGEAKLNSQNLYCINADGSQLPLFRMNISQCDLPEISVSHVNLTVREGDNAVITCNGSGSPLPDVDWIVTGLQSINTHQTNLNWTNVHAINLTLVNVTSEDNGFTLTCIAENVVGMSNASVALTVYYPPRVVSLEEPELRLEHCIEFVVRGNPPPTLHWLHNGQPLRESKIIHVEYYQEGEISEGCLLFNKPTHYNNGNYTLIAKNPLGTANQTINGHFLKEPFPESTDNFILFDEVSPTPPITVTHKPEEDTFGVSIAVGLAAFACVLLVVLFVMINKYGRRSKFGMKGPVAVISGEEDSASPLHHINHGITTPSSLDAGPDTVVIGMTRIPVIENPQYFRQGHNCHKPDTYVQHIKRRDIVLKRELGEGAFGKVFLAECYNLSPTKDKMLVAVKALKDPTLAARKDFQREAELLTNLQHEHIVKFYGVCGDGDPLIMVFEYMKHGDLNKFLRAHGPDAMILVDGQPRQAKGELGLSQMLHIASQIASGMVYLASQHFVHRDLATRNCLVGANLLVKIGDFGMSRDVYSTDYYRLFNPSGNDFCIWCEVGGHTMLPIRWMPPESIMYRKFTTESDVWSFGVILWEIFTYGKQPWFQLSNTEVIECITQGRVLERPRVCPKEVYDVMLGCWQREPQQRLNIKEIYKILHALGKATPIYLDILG

Sequence of Proto-oncogene tyrosine-protein kinase Src (Homo sapiens) (P12931 2-536 limits assumed): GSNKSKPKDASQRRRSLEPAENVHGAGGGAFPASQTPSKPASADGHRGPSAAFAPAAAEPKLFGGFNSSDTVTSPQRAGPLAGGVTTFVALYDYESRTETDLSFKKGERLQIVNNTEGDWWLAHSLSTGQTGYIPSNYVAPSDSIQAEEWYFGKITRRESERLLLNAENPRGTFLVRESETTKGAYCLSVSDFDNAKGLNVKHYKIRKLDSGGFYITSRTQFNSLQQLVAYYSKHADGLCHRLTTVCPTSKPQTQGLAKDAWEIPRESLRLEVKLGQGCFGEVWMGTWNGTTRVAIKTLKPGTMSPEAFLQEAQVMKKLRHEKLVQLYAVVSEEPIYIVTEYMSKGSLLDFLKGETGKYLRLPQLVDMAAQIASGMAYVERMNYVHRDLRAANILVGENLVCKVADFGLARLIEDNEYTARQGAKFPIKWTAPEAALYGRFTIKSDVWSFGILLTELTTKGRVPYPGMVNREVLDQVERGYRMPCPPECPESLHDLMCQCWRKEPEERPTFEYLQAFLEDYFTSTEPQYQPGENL
Sequence of Tyrosine-protein kinase Lyn (Homo sapiens) (P07948 2-512 limits assumed): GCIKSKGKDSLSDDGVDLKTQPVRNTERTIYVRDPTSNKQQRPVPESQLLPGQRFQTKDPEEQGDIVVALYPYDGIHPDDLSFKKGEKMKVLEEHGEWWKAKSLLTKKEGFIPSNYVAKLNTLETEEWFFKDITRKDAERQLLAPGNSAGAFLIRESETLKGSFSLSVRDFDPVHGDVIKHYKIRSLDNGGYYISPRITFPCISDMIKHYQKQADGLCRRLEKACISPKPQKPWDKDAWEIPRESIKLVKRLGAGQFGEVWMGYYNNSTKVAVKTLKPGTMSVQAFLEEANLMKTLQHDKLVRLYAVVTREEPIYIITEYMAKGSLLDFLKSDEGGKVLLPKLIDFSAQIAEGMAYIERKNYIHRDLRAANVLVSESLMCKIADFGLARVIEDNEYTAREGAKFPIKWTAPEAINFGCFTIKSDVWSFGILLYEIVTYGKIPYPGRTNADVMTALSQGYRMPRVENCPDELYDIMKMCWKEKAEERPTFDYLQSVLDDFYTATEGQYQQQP
Sequence of Protein-tyrosine kinase 6 (Homo sapiens) (Q13882 whole entry, looked up): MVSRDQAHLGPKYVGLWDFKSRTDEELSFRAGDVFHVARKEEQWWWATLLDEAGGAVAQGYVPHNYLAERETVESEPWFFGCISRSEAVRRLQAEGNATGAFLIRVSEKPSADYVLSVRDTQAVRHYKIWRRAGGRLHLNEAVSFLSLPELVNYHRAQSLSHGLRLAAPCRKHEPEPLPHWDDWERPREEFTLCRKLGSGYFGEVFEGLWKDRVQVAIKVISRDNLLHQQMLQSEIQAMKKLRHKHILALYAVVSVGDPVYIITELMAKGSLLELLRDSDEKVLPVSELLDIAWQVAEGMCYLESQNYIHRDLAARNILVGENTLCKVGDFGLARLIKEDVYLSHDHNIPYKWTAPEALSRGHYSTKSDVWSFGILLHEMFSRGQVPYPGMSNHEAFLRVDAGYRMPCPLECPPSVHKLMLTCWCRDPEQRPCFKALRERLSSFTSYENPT
Sequence of Tyrosine-protein kinase Lck (Homo sapiens) (P06239 2-509 limits assumed): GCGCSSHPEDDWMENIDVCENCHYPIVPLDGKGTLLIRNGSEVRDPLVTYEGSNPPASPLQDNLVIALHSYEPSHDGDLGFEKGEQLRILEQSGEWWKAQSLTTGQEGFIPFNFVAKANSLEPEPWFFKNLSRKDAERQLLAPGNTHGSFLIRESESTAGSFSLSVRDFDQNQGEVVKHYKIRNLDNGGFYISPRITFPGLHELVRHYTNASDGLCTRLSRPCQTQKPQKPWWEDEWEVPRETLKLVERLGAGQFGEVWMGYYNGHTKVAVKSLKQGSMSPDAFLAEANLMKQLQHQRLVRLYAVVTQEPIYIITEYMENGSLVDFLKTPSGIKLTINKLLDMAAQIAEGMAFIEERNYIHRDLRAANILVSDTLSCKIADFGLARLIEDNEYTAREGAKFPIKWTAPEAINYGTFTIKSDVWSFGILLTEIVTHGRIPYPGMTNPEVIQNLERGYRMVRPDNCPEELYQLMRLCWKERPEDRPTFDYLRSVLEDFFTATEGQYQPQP
Sequence of Serine/threonine-protein kinase Nek7 (Homo sapiens) (Q8TDX7 whole entry, looked up): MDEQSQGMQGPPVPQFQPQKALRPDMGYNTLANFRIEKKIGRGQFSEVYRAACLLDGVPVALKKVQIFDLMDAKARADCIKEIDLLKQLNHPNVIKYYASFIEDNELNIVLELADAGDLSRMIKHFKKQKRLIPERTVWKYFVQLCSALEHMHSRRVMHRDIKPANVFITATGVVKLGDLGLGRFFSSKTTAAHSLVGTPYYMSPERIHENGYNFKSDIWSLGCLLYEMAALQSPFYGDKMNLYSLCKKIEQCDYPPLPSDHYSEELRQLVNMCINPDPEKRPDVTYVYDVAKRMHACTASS

As to `COc1ccccc1N1CCN(c2ncnc3[nH]nc(Br)c23)CC1`, the inhibition (commonly the change of the read-out against control, counted positive when it falls) is 2% in experiment [1]; -2% in [2]; 10% in [3]; 3% in experiment [4]; 6% in [5]; 16% in experiment [6]. Besides, the inhibition is 13% in experiment [7], 13% in experiment [8] and 37% in experiment [9].
In the case of `O=C(NCCCNc1nc(Nc2cccc(NC(=O)N3CCCC3)c2)ncc1I)c1cccs1`, the inhibition came to 9% in [1]; 7% in [2]; 27% in experiment [3]; 5% in [4]; 10% in experiment [5]; 30% in experiment [6]. The inhibition in experiment [7] was 27%; in experiment [8] it was 9%; in experiment [9], 80%.
As to `Cc1n[nH]c2ccc(-c3cncc(OC[C@@H](N)Cc4c[nH]c5ccccc45)c3)cc12`, the inhibition in experiment [1] was 0%; in experiment [2], 0%; in [3], 11%; in [4] it was -1%; in [5], 11%; in experiment [6] it was 14%. Also, the inhibition was determined as 8% in [7], 1% in experiment [8] and 28% in experiment [9].
